For data set [1], the species on record is Mus musculus. Description: Amelioration ocular surface damage in scopolamine-induced dry eye in C57BL/6J mouse model assessed as recovery of tear volume at 0.3 %,TOP 3 times day for 10 days by phenol red thread test. Format: functional, organism-based. The settings on record: time 10.0 day. In outline: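 In scopolamine-induced dry eye mice (0.5 mg/0.1 mL s.c. three times daily, 14 days), drops were given three times daily for 10 days. Scopolamine continued for the first 8 days. Tear volume was read with phenol red thread placed 15 s in the lateral canthus, wet length by caliper. Readings were taken before induction, after induction and after 10 days of drops; n = 5.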

The species named for data set [2] is Mus musculus. Description: Amelioration ocular surface damage in scopolamine-induced dry eye in C57BL/6J mouse model assessed as decrease in IL-17 mRNA expression level in conjunctiva at 0.3 %,TOP 3 times day for 10 days by RT-PCR analysis. The data set is classed as functional, organism-based. Particulars: time 10.0 day. In outline:
(§1)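 Dry eye was induced with scopolamine hydrobromide 0.5 mg/0.1 mL given subcutaneously three times daily for 14 days. Eye drops were then applied to both eyes three times daily for 10 days, with scopolamine continued for the first 8 treatment days. The vehicle was 5% polyoxyl 35 castor oil in sodium phosphate buffer. Corneal and conjunctival IL-17 mRNA was measured by real-time PCR; mean ± S.E., n = 5.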

The species entered for data set [3] is Mus musculus. The data set can be described thus: Amelioration ocular surface damage in scopolamine-induced dry eye in C57BL/6J mouse model assessed as decrease in TNF-alpha mRNA expression level in conjunctiva at 0.3 %,TOP 3 times day for 10 days by RT-PCR analysis. The data set is classed as functional, organism-based. Particulars: time 10.0 day. Put shortly:
(§2)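 Dry eye was induced by subcutaneous scopolamine hydrobromide 0.5 mg/0.1 mL three times daily for 14 days. Eye drops (vehicle, 0.3% diquafosol or test agent) followed three times daily for 10 days, with scopolamine continued for the first 8 days. Cornea and conjunctiva mRNA for MMP-2 and TNF-α was quantified by real-time PCR; n = 5.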

The species entered for data set [4] is Mus musculus. The data set can be described thus: Amelioration ocular surface damage in scopolamine-induced dry eye in C57BL/6J mouse model assessed as decrease in MMP-2 mRNA expression level in conjunctiva at 0.3 %,TOP 3 times day for 10 days by RT-PCR analysis. Format: functional, organism-based. The settings on record: time 10.0 day. Put shortly:
as §2

The species named for data set [5] is Mus musculus. The data set can be described thus: Amelioration ocular surface damage in scopolamine-induced dry eye in C57BL/6J mouse model assessed as decrease in IL-17 mRNA expression level in cornea at 0.3 %,TOP 3 times day for 10 days by RT-PCR analysis. Particulars: time 10.0 day. The data set is classed as functional, organism-based. Put shortly: as §1

The species entered for data set [6] is Mus musculus. Description: Amelioration ocular surface damage in scopolamine-induced dry eye in C57BL/6J mouse model assessed as decrease in TNF-alpha mRNA expression level in cornea at 0.3 %,TOP 3 times day for 10 days by RT-PCR analysis. Particulars: time 10.0 day. Format: functional, organism-based. Put shortly: as §2
For data set [7], the species on record is Mus musculus. Description: Amelioration ocular surface damage in scopolamine-induced dry eye in C57BL/6J mouse model assessed as decrease in MMP-2 mRNA expression level in cornea at 0.3 %,TOP 3 times day for 10 days by RT-PCR analysis. The settings on record: time 10.0 day. Format: functional, organism-based. Put shortly: as §2
Data set [8] has as its target T1, Cystic fibrosis transmembrane conductance regulator (Homo sapiens, UniProt P13569). The data set can be described thus: Activation of human wild-type CFTR stably expressed in CHO-K1 cells co-expressing halide sensors YFP-H148Q/I152L assessed as CFTR-mediated iodide influx incubated for 10 mins by YFP fluorescence quenching assay. The data set is classed as cell-based.
Target sequence in this assay (P13569 whole entry): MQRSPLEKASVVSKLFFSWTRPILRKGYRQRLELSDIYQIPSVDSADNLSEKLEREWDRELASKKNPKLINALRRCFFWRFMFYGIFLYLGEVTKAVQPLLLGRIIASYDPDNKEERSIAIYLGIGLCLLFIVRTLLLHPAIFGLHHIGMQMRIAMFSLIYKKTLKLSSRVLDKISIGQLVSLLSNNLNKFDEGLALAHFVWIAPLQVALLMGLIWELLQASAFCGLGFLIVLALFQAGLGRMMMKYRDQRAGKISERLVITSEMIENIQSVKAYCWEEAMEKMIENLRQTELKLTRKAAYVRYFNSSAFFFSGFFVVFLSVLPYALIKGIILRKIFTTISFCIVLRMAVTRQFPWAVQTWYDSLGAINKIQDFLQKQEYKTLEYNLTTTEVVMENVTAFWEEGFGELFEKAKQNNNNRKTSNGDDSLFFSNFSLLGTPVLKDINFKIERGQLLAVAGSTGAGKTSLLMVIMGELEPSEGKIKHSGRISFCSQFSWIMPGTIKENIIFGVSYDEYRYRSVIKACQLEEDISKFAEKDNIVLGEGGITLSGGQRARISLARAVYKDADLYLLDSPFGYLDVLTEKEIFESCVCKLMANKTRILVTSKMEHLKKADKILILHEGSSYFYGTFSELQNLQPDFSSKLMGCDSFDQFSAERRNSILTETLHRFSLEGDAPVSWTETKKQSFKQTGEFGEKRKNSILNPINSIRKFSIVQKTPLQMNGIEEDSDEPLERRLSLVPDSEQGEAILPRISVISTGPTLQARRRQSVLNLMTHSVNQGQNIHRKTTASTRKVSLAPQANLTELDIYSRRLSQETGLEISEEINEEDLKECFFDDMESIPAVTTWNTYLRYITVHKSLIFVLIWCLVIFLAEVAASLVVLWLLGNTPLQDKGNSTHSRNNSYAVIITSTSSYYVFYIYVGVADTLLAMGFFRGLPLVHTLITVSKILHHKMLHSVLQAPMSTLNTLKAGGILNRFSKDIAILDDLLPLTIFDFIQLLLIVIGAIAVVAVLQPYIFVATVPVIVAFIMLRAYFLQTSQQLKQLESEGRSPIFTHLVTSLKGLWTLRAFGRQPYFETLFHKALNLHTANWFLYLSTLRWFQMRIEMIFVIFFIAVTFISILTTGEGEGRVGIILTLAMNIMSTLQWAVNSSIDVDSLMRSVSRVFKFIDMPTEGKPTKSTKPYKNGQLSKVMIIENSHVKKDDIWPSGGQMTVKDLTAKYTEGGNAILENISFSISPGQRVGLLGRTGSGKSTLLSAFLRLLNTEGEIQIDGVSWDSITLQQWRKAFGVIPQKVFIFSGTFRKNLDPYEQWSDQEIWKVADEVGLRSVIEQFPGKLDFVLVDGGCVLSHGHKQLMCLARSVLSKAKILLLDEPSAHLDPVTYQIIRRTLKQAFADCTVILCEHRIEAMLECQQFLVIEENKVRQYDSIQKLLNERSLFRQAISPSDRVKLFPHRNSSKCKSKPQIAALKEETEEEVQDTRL

Data set [9] is described as follows: Solubility of compound in PBS at 7.5 at 0.5 mg/ml incubated for 90 mins by LC-MS/MS analysis. Format: physicochemical. In outline:
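Thermodynamic solubility: compound at 0.5 mg/mL in isotonic phosphate-buffered saline, pH 7.5, vortexed for 90 min. The solution was then filtered sequentially through 0.45, 1.2 and 5.0 μm filters. Concentration was measured by LC-MS/MS against a ≥6-point internal-standard calibration curve (weighted 1/x linear or quadratic) and back-calculated.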

Data set [10] addresses T1, Cystic fibrosis transmembrane conductance regulator. The data set can be described thus: Activation of human CFTR expressed in CHO-K1 cells assessed as increase in intracellular cAMP level at 10 uM incubated for 10 mins in presence of IBMX by Immunoassay. The data set is classed as cell-based. Particulars: filed as activator. In general terms: Cyclic AMP is a second messenger, typically raised through Gs and lowered through Gi signalling.
Target sequence in this assay (P13569 whole entry, looked up): as the sequence (P13569 whole entry) above

For data set [11] the target is unchanged. Description: Activation of human wild-type CFTR stably expressed in CHO-K1 cells assessed as increase in chloride current at holding potential 0 mV at 30 uM by whole-cell patch-clamp assay. The settings on record: filed as activator. On the technique in general: The patch-clamp technique gives a direct electrical read-out from membranes.
Target sequence in this assay (P13569 whole entry, looked up): as the sequence (P13569 whole entry) above
Data set [12] shares this target. The data set can be described thus: Activation of human wild-type CFTR stably expressed in rat FRT cells assessed as increase in apical membrane chloride current incubated for 20 mins by patch-clamp assay. Format: cell-based.
Target sequence in this assay (P13569 whole entry): as above
The species entered for data set [13] is Mus musculus. Description: Effect on tear secretion in C57BL/6J mouse assessed as increase in tear volume at 1 to 72 uM,TOP and measured upto 6 hrs by phenol red thread test. Format: functional. Particulars: dose 1-72 µM. Put shortly: (§3)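 Normal female C57BL/6J mice received 2.5 μL eye drops in both eyes, held for 30 s. Vehicle was 5% polyoxyl 35 castor oil in sodium phosphate buffer. Tear volume was read by phenol red thread placed 15 s in the lateral canthus, wet length by caliper. Readings were taken at 0 h (baseline) and at 1, 3 and 6 h post-dose; n = 6.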

The species entered for data set [14] is Mus musculus. The data set can be described thus: Effect on tear secretion in C57BL/6J mouse assessed as maximum tear volume at 1 to 72 uM,TOP and measured after 3 hr by phenol red thread test. The data set is classed as functional. The settings on record: dose 1-72 µM. Put shortly: as §3

The text below walks through data of ChEMBL document CHEMBL5316288, “Synthetic Strategies for Improving Solubility: Optimization of Novel Pyrazolo[1,5-a]pyrimidine CFTR Activator That Ameliorates Dry Eye Disease” (J Med Chem, 2023).

In brackets after ≈: the same amount, converted by molar mass. Activity calls are given as the source filed them. The rule behind the calls is not given here.

What is called EC50 is the concentration at which the effect is half-maximal. Broadly, the thermodynamic solubility is solubility found after equilibrating the solid with the medium.

`O=c1ccn(C2O[C@H](COP(=O)(O)OP(=O)(O)OP(=O)(O)OP(=O)(O)OC[C@H]3O[C@@H](n4ccc(=O)[nH]c4=O)[C@H](O)[C@@H]3O)[C@@H](O)[C@H]2O)c(=O)[nH]1` (some centres undefined): the outcome in the data set listed under Mus musculus [1], in the data set filed under Mus musculus [2], in the data set listed under Mus musculus [3], in the data set listed under Mus musculus [4], in the data set listed under Mus musculus [5] and in the data set filed under Mus musculus [6] was Active. Also, the result in the data set listed under Mus musculus [7] was Active. As for `COc1ccc(-c2ccnc3cc(C(=O)N4CCN(c5ccccc5)CC4)nn23)cc1OC`, the 50% effective concentration (EC50) in [8] came out at 840 nM. Regarding `COc1ccc(-c2ccnc3cc(C(=O)Nc4ccccc4)nn23)cc1OC`, the EC50 in [8] is 65 nM. In addition, the thermodynamic solubility at 1.5 h in data set [9] (buffer, pH 7.5, 1.5 h) was determined as 0.059 µM (≈ 0.0221 µg/mL).

Take `COc1ccc(-c2ccnc3cc(C(=O)NCc4ccc(N5CCOCC5)cc4)nn23)cc1OC`: in data set [8], the 50% effective concentration (EC50) was found to be 710 nM. Take `COc1ccc(-c2ccnc3cc(C(=O)N4CCNCC4)nn23)cc1OC`: the EC50 in [8] came to 17000 nM. On to `COc1ccc(-c2ccnc3cc(C(=O)N4CCN(C(=O)C5CC5)CC4)nn23)cc1OC`, for which, in [8], the EC50 is 1700 nM. `COc1ccc(-c2ccnc3cc(C(=O)N4CCN(C(=O)c5ccccc5)CC4)nn23)cc1OC`: in data set [8], the half-maximal effective concentration (EC50) is 110 nM. Also, the solubility (thermodynamic) at 1.5 h in [9] (PBS, pH 7.5) amounted to 10.1 µM (≈ 4.74 µg/mL). The like results for `COc1ccc(-c2ccnc3cc(C(=O)Nc4ccc(C(=O)O)cc4F)nn23)cc1OC` were, in that order, 42 nM and 0.341 µM (≈ 0.149 µg/mL). Turning to `COC(=O)C12CC(NC(=O)c3cc4nccc(-c5ccc(OC)c(OC)c5)n4n3)(C1)C2`, in data set [8], the EC50 stood at 310 nM. For the same molecule, the thermodynamic solubility at 1.5 h in [9] (PBS, pH 7.5) amounted to 1.42 µM (≈ 0.599 µg/mL).

The molecule `COc1ccc(-c2ccnc3cc(C(=O)N[C@H]4CC[C@@H](C(=O)OC)CC4)nn23)cc1OC` showed a thermodynamic solubility at 1.5 h in data set [9] (PBS, pH 7.5) of 7.55 µM (≈ 3.31 µg/mL). On to `COc1ccc(-c2ccnc3cc(C(=O)N4CCN(Cc5ccccc5)CC4)nn23)cc1OC`, for which the EC50 in data set [8] was 730 nM. Same read-out and setting: the value for `COc1ccc(-c2ccnc3cc(C(=O)N4CCN(C)CC4)nn23)cc1OC` was 8100 nM. For `COc1ccc(-c2ccnc3cc(C(=O)Nc4ccc(C(=O)O)cc4)nn23)cc1OC`, in data set [8], the EC50 stood at 310 nM. This molecule yielded a solubility (thermodynamic) at 1.5 h in data set [9] (PBS, pH 7.5) of 5.21 µM (≈ 2.18 µg/mL). With `COc1ccc(-c2ccnc3cc(C(=O)N4CCN(C5CC5)CC4)nn23)cc1OC`, the EC50 in data set [8] was 1400 nM.

As for `COc1ccc(-c2ccnc3cc(C(=O)N4CC(NC(=O)OC(C)(C)C)C4)nn23)cc1OC`, the 50% effective concentration (EC50) in data set [8] turned out to be 700 nM.

For the molecule `COc1ccc(-c2ccnc3cc(C(=O)N[C@H]4CC[C@H](C(=O)OC)CC4)nn23)cc1OC`, the thermodynamic solubility at 1.5 h in [9] (PBS, pH 7.5) was found to be 1.39 µM (≈ 0.611 µg/mL). Regarding `C=C[C@@]1(C)CC(=O)[C@]2(O)[C@@]3(C)[C@@H](O)CCC(C)(C)[C@@H]3[C@H](O)[C@H](OC(C)=O)[C@@]2(C)O1`, the result in data set [10] and in data set [11] was Active.

`COc1ccc(-c2ccnc3cc(C(=O)N4CCN(C(=O)c5ccccc5)[C@H](C)C4)nn23)cc1OC` displayed a thermodynamic solubility at 1.5 h in data set [9] (PBS, pH 7.5) of 159 µM (≈ 77 µg/mL).

Consider `COc1ccc(-c2ccnc3cc(C(=O)NC4CCCCC4)nn23)cc1OC`, for which the EC50 in [8] was 130 nM. On the same count and under the same terms, the value for `COc1ccc(-c2ccnc3cc(C(=O)N4CCN(C(C)C)CC4)nn23)cc1OC` was 6000 nM; that for `COc1ccc(-c2ccnc3cc(C(=O)N4CC[C@@H](NC(=O)OC(C)(C)C)C4)nn23)cc1OC` was 370 nM; that for `COc1ccc(-c2ccnc3cc(C(=O)Nc4ccc(C(=O)N5CCN(C(=O)OC(C)(C)C)CC5)cc4)nn23)cc1OC` was 17 nM. Same read-out and setting: the value for `COC(=O)c1ccc(NC(=O)c2cc3nccc(-c4ccc(OC)c(OC)c4)n3n2)c(Cl)c1` was 2700 nM. Still for that read-out and setting: the value for `COc1ccc(-c2ccnc3cc(C(=O)Nc4ccc(OCCN5CCOCC5)cc4)nn23)cc1OC` was 6 nM. Consider `COC(=O)c1ccc(NC(=O)c2cc3nccc(-c4ccc(OC)c(OC)c4)n3n2)cc1`, for which, in [8], the EC50 stood at 14 nM. On the same count and under the same terms, the value for `COc1ccc(-c2ccnc3cc(C(=O)Nc4ccc(N5CCOCC5)cc4)nn23)cc1OC` was 7 nM; that for `COc1ccc(-c2ccnc3cc(C(=O)N4CCN(C(=O)OC(C)(C)C)CC4)nn23)cc1OC` was 270 nM.

Take `COc1ccc(-c2ccnc3cc(C(=O)N4CCN(C(=O)c5ccccc5)C(C)(C)C4)nn23)cc1OC`: the EC50 in data set [8] turned out to be 200 nM. The molecule further returned a thermodynamic solubility at 1.5 h in [9] (PBS, pH 7.5) of 1.82 µM (≈ 0.907 µg/mL). Consider `COC(=O)c1ccc(CNC(=O)c2cc3nccc(-c4ccc(OC)c(OC)c4)n3n2)cc1`, for which, in data set [8], the EC50 came out at 470 nM.

Take `COc1ccc(-c2ccnc3cc(C(=O)Nc4ccc(C(=O)NCCN)cc4)nn23)cc1OC`: the half-maximal effective concentration (EC50) in data set [8] came to 16000 nM. As to `COc1ccc(-c2ccnc3cc(C(=O)Nc4ccc(C(=O)N5CCN(C)CC5)cc4)nn23)cc1OC.Cl`, the EC50 in data set [8] amounted to 290 nM. The solubility (thermodynamic) at 1.5 h in data set [9] (PBS, pH 7.5) is 237 µM. `CCOc1ccc(NC(=O)c2cc3nccc(-c4ccc(OC)c(OC)c4)n3n2)cc1`: the 50% effective concentration (EC50) in data set [12] was determined as 342 nM; in [8], 18 nM. Moreover, in the data set filed under Mus musculus [13], the Activity entry was “Dose-Dependent Effect”. Also, the result in the data set filed under Mus musculus [14] was Active.
